Key:
[1] = Inhibition of HIV1 NL4-3 gp160 assessed as inhibition of interaction between gp120 and host CD4 receptor by cell-cell fusion assay; design: species or system Human immunodeficiency virus 1
[2] = test system: Human immunodeficiency virus 1; assay: Antiviral activity against Human immunodeficiency virus 1 NL4-3 infected HeLaP4 cells after 5 days by beta-galactosidase reporter assay; assay type: functional, organism-based; details: Human immunodeficiency virus 1, NL4-3, HeLaP4, 120 h
How it was run: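 HeLa-P4 cells were premixed with NL4-3 virus and added at 10^5 cells/mL to wells containing diluted compound. Plates were incubated for 5 days at 37 °C in humidified 5% CO₂. Infection was quantified with a β-galactosidase reporter assay.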

[3] = Clearance in rat at 1 mg/kg, iv and 1 mg/kg, po; assay type: ADME, organism-based; details: in vivo
Rattus norvegicus [4] = assay: Unbound clearance in rat at 1 mg/kg, iv and 1 mg/kg, po; assay type: ADME, organism-based; details: in vivo
Rattus norvegicus [5] = assay: Unbound volume of distribution in rat at 1 mg/kg, iv and 1 mg/kg, po; assay type: ADME, organism-based; details: in vivo
[6] = Bioavailability in rat at 1 mg/kg; assay type: ADME, organism-based; details: in vivo
[7] = Fraction of compound absorbed in rat at 1 mg/kg, iv and 1 mg/kg, po; assay type: ADME, organism-based; details: in vivo, read-out: Fabs
[8] = Half life in rat at 1 mg/kg, iv and 1 mg/kg, po; assay type: ADME, organism-based; details: in vivo

Row | SMILES | IC50 [1] | IC50 [2] | also measured
1 | C[C@H](Oc1cccc2nc(N(C)C)ccc12)C(=O)N1CCN(C(=O)c2ccccc2)C[C@H]1C | 3200 nM | – | –
2 | CNC(=O)c1cc(OC)c(O[C@@H](C)C(=O)N2CCN(c3nccn3CC3CC3)C[C@H]2C)cn1 | 1900 nM | – | –
3 | CNC(=O)c1cc(OC)c(O[C@@H](C)C(=O)N2CCN(c3n[nH]c4ccccc34)C[C@H]2C)cn1 | 42 nM | 979 nM | –
4 | CC(Oc1ccnc2ccccc12)C(=O)N1CCN(C(=O)c2ccccc2)C[C@H]1C (some centres not stated) | 7430 nM | – | –
5 | CC(Oc1cccc2ccccc12)C(=O)N1CCN(C(=O)c2ccccc2)C[C@H]1C (some centres not stated) | 123 nM | 1070 nM | –
6 | CNC(=O)c1ccc(O[C@@H](C)C(=O)N2CCN(C(=O)c3ccccc3)C[C@H]2C)c2c(C)n[nH]c12 | > 10000 nM | – | –
7 | CC(Oc1cccc2cccnc12)C(=O)N1CCN(C(=O)c2ccccc2)C[C@H]1C (some centres not stated) | 433 nM | 449 nM | –
8 | CC(Oc1cccc2ccncc12)C(=O)N1CCN(C(=O)c2ccccc2)C[C@H]1C (some centres not stated) | 575 nM | 2040 nM | –
9 | CNc1ccc2c(O[C@@H](C)C(=O)N3CCN(C(=O)c4ccccc4)C[C@H]3C)cccc2n1 | 5 nM | 13 nM | clearance [3]: 27 mL/min/kg; CL free (Rattus norvegicus [4]): 129 mL/min/kg; Vdu (Rattus norvegicus [5]): 10.5 L/kg; bioavailability [6]: 42%; Fa [7]: 60%; half-life [8]: 54 min
10 | CC(Oc1cccc2c(=O)[nH]ccc12)C(=O)N1CCN(C(=O)c2ccccc2)C[C@H]1C (some centres not stated) | 68 nM | 1050 nM | –

More lines, main results first:

Row | IC50 [1] | IC50 [2] | SMILES | also measured
11 | 29 nM | > 1000 nM | CNC(=O)c1cc(OC)c(O[C@@H](C)C(=O)N2CCN(c3nccc4[nH]ccc34)C[C@H]2C)cn1 | –
12 | 16 nM | 36 nM | Cc1n[nH]c2cccc(OC(C)C(=O)N3CCN(C(=O)c4ccccc4)C[C@H]3C)c12 (some centres not stated) | –
13 | 296 nM | – | CNC(=O)c1cc(OC)c(O[C@@H](C)C(=O)N2CCN(c3ncnc4[nH]cnc34)C[C@H]2C)cn1 | –
14 | 9370 nM | – | CC(Oc1cncc2ccccc12)C(=O)N1CCN(C(=O)c2ccccc2)C[C@H]1C (some centres not stated) | –
15 | 15 nM | 79 nM | Cc1nn(C)c2cccc(OC(C)C(=O)N3CCN(C(=O)c4ccccc4)C[C@H]3C)c12 (some centres not stated) | –
16 | 71 nM | 1620 nM | CNC(=O)c1cc(OC)c(O[C@@H](C)C(=O)N2CCN(c3ncccn3)C[C@H]2C)cn1 | –
